Seven molecules from ChEMBL document CHEMBL1123899, “Nucleic acid related compounds. 51. Synthesis and biological properties of sugar-modified analogues of the nucleoside antibiotics tubercidin, toyocamycin, sangivamycin, and formycin” (1987) can be followed below.

≈ marks a conversion by molar mass, not a printed value.

The subject of assay [1] is Coxsackievirus B4. The assay can be described thus: Minimum inhibitory concentration required to reduce Coxsackie virus type B-4-induced cytopathogenicity by 50%. The format is functional. Background: Cytopathic effects are the visible damage that an infection or toxin causes in cultured cells.
In assay [2] the test system is Human alphaherpesvirus 1. Kind of assay: Minimum inhibitory concentration required to reduce Herpes simplex virus type 1 (HSV-1, strain KOS) induced cytopathogenicity by 50%. The assay is classed as functional.
Assay [3] has as its system HeLa. The assay can be described thus: Minimum cytotoxic concentration required to cause a microscopically detectable alteration of normal cell morphology in Hela cells. The format is functional, Homo sapiens. In outline: (§1)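 Cytotoxicity read microscopically as the minimum concentration producing a detectable alteration of normal cell morphology, in PRK, HeLa or Vero cell cultures. Average of two to three separate experiments.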

Assay [4] deals with L1210. The assay can be described thus: Inhibition of murine leukemia L1210 cell growth. The assay is classed as functional. Conditions: Mus musculus. A digest of the protocol: (§2)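 Murine L1210 leukemia cells; MIC50 is the concentration reducing cell growth, or incorporation of [methyl-3H]dThd into TCA-insoluble material (DNA synthesis), by 50%. Average of at least three separate experiments.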

Assay [5] deals with L1210. The assay can be described thus: Minimum inhibitory concentration required to reduce incorporation of [4,5-3H]leucine into TCA-insoluble material from murine leukemia L1210 cells. The assay is classed as functional. Conditions: Mus musculus. A digest of the protocol: (§3)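 Murine L1210 leukemia cells were exposed to compound and incorporation of [4,5-3H]leucine (protein) or [5-3H]Urd (RNA) into TCA-insoluble material was measured. MIC50 is the concentration reducing incorporation by 50%. Values are averages of at least three separate experiments.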

The subject of assay [6] is L1210. Kind of assay: Minimum inhibitory concentration required to reduce incorporation of [5-3H]-Urd into TCA-insoluble material from murine leukemia L1210 cells. Conditions: Mus musculus. The assay is classed as functional. A digest of the protocol: as §3
Assay [7] deals with L1210. The assay can be described thus: Minimum inhibitory concentration required to reduce incorporation of [methyl-3H]dThd into TCA-insoluble material from murine leukemia L1210 cells. The assay is classed as functional. Conditions: Mus musculus. In outline:
as §2

Assay [8] has as its system Measles morbillivirus. The assay can be described thus: Minimum inhibitory concentration required to reduce measles virus induced cytopathogenicity by 50%. The format is functional.
Assay [9] concerns Human respirovirus 3. Kind of assay: Minimum inhibitory concentration required to reduce parainfluenza type 3 induced cytopathogenicity by 50%. The format is functional.
Assay [10] deals with Poliovirus 1. Kind of assay: Minimum inhibitory concentration required to reduce Polio virus type 1 induced cytopathogenicity by 50%. The assay is classed as functional. Conditions: Enterovirus C.
For assay [11], the species on record is Oryctolagus cuniculus. Kind of assay: Minimum cytotoxic concentration required to cause a microscopically detectable alteration of normal cell morphology in primary rabbit kidney cells. The assay is classed as functional. In outline: as §1
The subject of assay [12] is Mammalian orthoreovirus 1. The assay can be described thus: Minimum inhibitory concentration required to reduce reo virus type 1 induced cytopathogenicity by 50%. The assay is classed as functional.
The subject of assay [13] is Sindbis virus. The assay can be described thus: Minimum inhibitory concentration required to reduce sindbis virus induced cytopathogenicity by 50%. The format is functional.
The test system of assay [14] is Vesicular stomatitis virus. The assay can be described thus: Minimum inhibitory concentration required to reduce Vesicular stomatitis virus (VSV) induced cytopathogenicity by 50%. The format is functional.
Assay [15] concerns Vesicular stomatitis virus. Kind of assay: Minimum inhibitory concentration required to reduce vesicular stomatitis virus (VSV) induced cytopathogenicity by 50%. The format is functional.
In assay [16] the test system is Vero. The assay can be described thus: Minimum cytotoxic concentration required to cause a microscopically detectable alteration of normal cell morphology in Vero cells. The format is functional, Chlorocebus sabaeus. A digest of the protocol:
as §1

The test system of assay [17] is Human alphaherpesvirus 2. The assay can be described thus: Minimum inhibitory concentration required to reduce Herpes simplex virus type 2 (HSV-2 strain G) induced cytopathogenicity by 50%. The assay is classed as functional.

On to `N#Cc1cn(C2OC(CO)CC2O)c2ncnc(N)c12` (stereo not drawn), for which the MIC50 in [1] was over 1 µg/mL; in assay [1] (Enterovirus B, read-out: MIC50), 0.7 µg/mL (≈ 2.54 µM); in [2], over 0.4 µg/mL; in assay [4], 0.02 µg/mL (≈ 0.0727 µM); in [5], 0.113 µg/mL (≈ 0.411 µM); in [6], 0.16 µg/mL (≈ 0.581 µM). Besides, the MIC50 in assay [7] was 93 µg/mL (≈ 338 µM); in assay [8], over 1 µg/mL; in assay [9], 0.4 µg/mL (≈ 1.45 µM); in assay [10], over 1 µg/mL; in assay [12], 0.7 µg/mL (≈ 2.54 µM); in assay [13], 0.7 µg/mL (≈ 2.54 µM). For the same molecule, the MIC50 in [14] is over 1 µg/mL; in assay [15], over 1 µg/mL; in assay [17], over 0.4 µg/mL. In addition, the MTC in assay [3], in assay [11] and in assay [16] was 1 µg/mL in each case.

For `Nc1ncnc2c(C3OC(CO)CC3O)n[nH]c12` (stereo not drawn), the MIC50 in [1] (Enterovirus B, read-out: MIC50) is over 400 µg/mL; in assay [2] it was over 400 µg/mL; in [4] it was over 1000 µg/mL; in assay [5], over 1000 µg/mL; in [6], over 1000 µg/mL; in assay [7] it was over 1000 µg/mL. Further, the MIC50 in assay [8] is 100 µg/mL (≈ 398 µM); in assay [9], over 400 µg/mL; in [10], over 400 µg/mL; in [12], over 400 µg/mL; in [13] it was over 400 µg/mL; in assay [14], over 400 µg/mL. The molecule further gave an MIC50 in assay [15] of over 400 µg/mL. The MTC in [3], in [11] and in [16] was over 400 µg/mL throughout.

Regarding `Nc1ncnc2c1ccn2[C@@H]1O[C@H](CO)[C@@H](O)[C@@H]1O`, the MIC50 in assay [1] (Enterovirus B, read-out: MIC50) is over 400 µg/mL; in assay [2] it was 125 µg/mL (≈ 469 µM); in [4], 7 µg/mL (≈ 26.3 µM); in assay [5] it was 151 µg/mL (≈ 567 µM); in assay [6], 237 µg/mL (≈ 890 µM); in [7], 32 µg/mL (≈ 120 µM). Also, the MIC50 was over 400 µg/mL in assay [8]; 300 µg/mL (≈ 1130 µM) in assay [9]; over 400 µg/mL in assay [10]; over 400 µg/mL in [12]; over 400 µg/mL in assay [13]; over 350 µg/mL in assay [14]. Moreover, the MIC50 in assay [15] was over 400 µg/mL; in assay [17], 40 µg/mL (≈ 150 µM). The MTC in assay [3], in [11] and in assay [16] was over 400 µg/mL throughout.

`Nc1ncnc2c([C@H]3C[C@H](O)[C@@H](CO)O3)n[nH]c12`: the MIC50 in assay [1] (Enterovirus B, read-out: MIC50) is over 400 µg/mL; in [2], over 400 µg/mL; in [4], 867 µg/mL (≈ 3450 µM); in assay [5], over 1000 µg/mL; in assay [6], over 100 µg/mL; in [7], over 1000 µg/mL. Besides, the MIC50 in assay [8], in assay [9], in assay [10], in assay [12], in assay [13] and in assay [14] was over 400 µg/mL in each case. Also, the MIC50 in [15] and in assay [17] was over 400 µg/mL each time. For the same molecule, the MTC in assay [3], in assay [11] and in [16] was over 400 µg/mL throughout.

`N#Cc1cn([C@@H]2O[C@H](CO)[C@@H](O)[C@@H]2O)c2ncnc(N)c12`: the MIC50 was over 10 µg/mL in [1] (Enterovirus B, read-out: MIC50); 7 µg/mL (≈ 24 µM) in assay [2]; 2 µg/mL (≈ 6.87 µM) in assay [4]; 4.8 µg/mL (≈ 16.5 µM) in assay [5]; 10.3 µg/mL (≈ 35.4 µM) in assay [6]; 14 µg/mL (≈ 48.1 µM) in assay [7]. Further, the MIC50 in [8], in assay [9], in assay [10], in assay [12], in assay [13] and in assay [14] was over 10 µg/mL throughout. In addition, the MIC50 in [15] is over 10 µg/mL; in assay [17] it was 2 µg/mL (≈ 6.87 µM). Also, the MTC in assay [3], in assay [11] and in assay [16] was 10 µg/mL each time.

Regarding `NC(=O)c1cn(C2OC(CO)CC2O)c2ncnc(N)c12` (stereo not drawn), the MIC50 in [1] (Enterovirus B, read-out: MIC50) is over 40 µg/mL; in assay [2], over 10 µg/mL; in [4] it was 0.46 µg/mL (≈ 1.57 µM); in [7], 17 µg/mL (≈ 58 µM); in assay [8] it was over 40 µg/mL; in assay [9], 10 µg/mL (≈ 34.1 µM). Also, the MIC50 is over 40 µg/mL in assay [10]; over 40 µg/mL in assay [12]; over 40 µg/mL in assay [13]; over 40 µg/mL in assay [14]; over 10 µg/mL in assay [15]; over 10 µg/mL in [17]. The values for the MTC in [3], in [11] and in assay [16] were 40 µg/mL, 10 µg/mL and 40 µg/mL, respectively.

For the molecule `Nc1ncnc2c1ccn2[C@@H]1O[C@H](CO)[C@@H](O)[C@H]1O` [TUBERCIDIN], the MIC50 turned out to be 0.07 µg/mL (≈ 0.263 µM) in [1]; 0.07 µg/mL (≈ 0.263 µM) in [1] (Enterovirus B, read-out: MIC50); 0.1 µg/mL (≈ 0.376 µM) in assay [2]; 0.04 µg/mL (≈ 0.15 µM) in [4]; 0.173 µg/mL (≈ 0.65 µM) in assay [5]; 0.29 µg/mL (≈ 1.09 µM) in assay [6]. The MIC50 in assay [7] worked out at 5.4 µg/mL (≈ 20.3 µM); in [8], 0.3 µg/mL (≈ 1.13 µM); in assay [9] it was 0.07 µg/mL (≈ 0.263 µM); in assay [10] it was 0.02 µg/mL (≈ 0.0751 µM); in assay [12] it was 0.04 µg/mL (≈ 0.15 µM); in assay [13], 0.2 µg/mL (≈ 0.751 µM). The MIC50 in [14] is 0.01 µg/mL (≈ 0.0376 µM); in assay [15], 0.02 µg/mL (≈ 0.0751 µM); in assay [17], 0.1 µg/mL (≈ 0.376 µM). For the same molecule, the MTC in [3], in [11] and in assay [16] was 0.4 µg/mL throughout.
